# Results of several laboratories.
# Protocols differ between the studies behind these lines.
Compound,organism,test,system,conditions,measurement,value
Nc1nc(NS(=O)(=O)c2ccccc2)nc(-c2ccc(Cl)cc2)c1-c1nc2ccccc2s1,Enterovirus B,plaque formation,"BGM, B4",,IC50,91 µg/mL
CCOC(=O)N[C@H](C(=O)N1CCC[C@H]1C(=O)Nc1ccc(C#CC#Cc2ccc(NC(=O)[C@@H]3CCCN3C(=O)[C@@H](NC(=O)OCC)C(C)C)cc2)cc1)C(C)C,Hepatitis C virus,"viral replication, inhibitor, luciferase","Huh-5-2, GETYPE1B","72 h, replicon",EC50,0.09 µM
CCOC(=O)c1c(N)csc1-c1cn(-c2ccccc2)nc1-c1ccccc1,Acinetobacter baumannii,"microbial growth, well diffusion",,100000 µg/mL,inhibition zone,20 mm
CC1(C)OC[C@@]2(C)[C@H]3CC[C@@H]4CN(Cc5ccco5)[C@@H](C5=CCOC5=O)C[C@H]4[C@]3(C)CC[C@H]2O1,unidentified human coronavirus,cytopathic effect,MRC5,"25 µM, 72 h",inhibition,17.5%
COC(=O)N[C@H](C(=O)N1CCC[C@H]1c1ncc(-c2ccc(-c3ccc(-c4cnc([C@@H]5CCCN5C(=O)[C@@H](NC(=O)OC)C(C)C)[nH]4)cc3)cc2)[nH]1)C(C)C,Hepatitis C virus,"viral replication, inhibitor",GETYPE1A,replicon,EC50,5e-05 µM
CCCCCCC/C=C/C(=O)N1C(=O)/C(=C(/C)O)C(=O)C1CCCCN (stereo not shown),Proteus mirabilis,microbial growth,ATCC25933,,MIC,> 200 µg/mL
CCOC(=O)N[C@@H](CC(C)C)C(=O)N1CCC[C@@H]1C(=O)Nc1ccc(C#CC#Cc2ccc(NC(=O)[C@H]3CCCN3C(=O)[C@H](CC(C)C)NC(=O)OCC)cc2)cc1,Hepatitis C virus,"viral replication, inhibitor, luciferase","Huh-5-2, GETYPE1B","72 h, replicon",EC50,5.63 µM
Cc1ccc(-c2nn(-c3ccccc3)cc2C=C(C#N)C2=NC(=O)CS2)cc1,Acinetobacter baumannii,"microbial growth, well diffusion",,100000 µg/mL,inhibition zone,20 mm
CCCCCCC/C=C/C(=O)N1C(=O)/C(=C(/C)O)C(=O)C1Cc1ccc(OC(C)(C)C)cc1 (stereo not shown),Proteus mirabilis,microbial growth,ATCC25933,,MIC,> 200 µg/mL
CC1(C)OC[C@@]2(C)[C@H]3CC[C@@H]4CN(Cc5cccs5)[C@@H](C5=CCOC5=O)C[C@H]4[C@]3(C)CC[C@H]2O1,unidentified human coronavirus,cytopathic effect,MRC5,"25 µM, 72 h",inhibition,38.4%
N#CC(=Cc1ccc([N+](=O)[O-])cc1)C1=NC(=O)C(=Cc2cn(-c3ccccc3)nc2-c2ccccc2)S1,Acinetobacter baumannii,"microbial growth, well diffusion",,100000 µg/mL,inhibition zone,19 mm
C[C@]1(CO)[C@H]2CC[C@@H]3CN(Cc4cccs4)[C@@H](C4=CCOC4=O)C[C@H]3[C@]2(C)CC[C@H]1O,unidentified human coronavirus,cytopathic effect,MRC5,"25 µM, 72 h",inhibition,15.7%
Cc1ccc(-c2nn(-c3ccccc3)cc2C=c2sc(=CC#N)[nH]c2=O)cc1,Acinetobacter baumannii,"microbial growth, well diffusion",,100000 µg/mL,inhibition zone,14 mm
[N-]=[N+]=Nc1nc(N=[N+]=[N-])c2ncn([C@@H]3O[C@H](COC(=O)c4ccccc4)[C@@H](F)[C@@H]3F)c2n1,Hepatitis C virus,"viral replication, inhibitor",Huh-7,replicon,EC90,> 10 µM
CCCCCCC/C=C/C(=O)N1CC(=O)/C(=C(\C)O)C1=O,Proteus mirabilis,microbial growth,ATCC25933,,MIC,> 200 µg/mL
CC(C)Oc1c(NC(=O)c2ccc(NC(=O)c3ccc(NC(=O)[C@H](CC(N)=O)NC(=O)c4ccc(NC(=O)c5ccc(C#N)cn5)cc4)cc3)c(OC(C)C)c2O)ccc(C(=O)O)c1O,Proteus mirabilis,microbial growth,DSM4479,,MIC,8 µg/mL
CC(C)[C@H](NC(=O)OCc1ccccc1)C(=O)N1CCC[C@H]1C(=O)Nc1cccc(C#CC#Cc2cccc(NC(=O)[C@@H]3CCCN3C(=O)[C@@H](NC(=O)OCc3ccccc3)C(C)C)c2)c1,Hepatitis C virus,"viral replication, inhibitor, luciferase","Huh-5-2, GETYPE1B","72 h, replicon",EC50,> 10 µM
CCCCCCC/C=C/C(=O)N1C(=O)/C(=C(\O)c2ccc(OCOCCOC)cc2)C(=O)C1CC(C)C (stereo not shown),Proteus mirabilis,microbial growth,ATCC25933,,MIC,> 200 µg/mL
CN[C@H](CC(C)C)C(=O)N[C@H]1C(=O)N[C@@H](CC(N)=O)C(=O)N[C@H]2C(=O)N[C@H]3C(=O)N[C@H](C(=O)N[C@H](C(=O)O)c4cc(O)cc(O)c4-c4cc3ccc4O)[C@H](O)c3ccc(c(Cl)c3)Oc3cc2cc(c3O[C@@H]2O[C@H](CO)[C@@H](O)[C@H](O)[C@H]2O[C@H]2C[C@](C)(N)[C@H](O)[C@H](C)O2)Oc2ccc(cc2Cl)[C@H]1O,Acinetobacter baumannii,"microbial killing, broth dilution",BAA747,,MBC,> 128 µM
CC(=O)OC[C@@]1(C)[C@H]2CC[C@@H]3CN(Cc4ccccc4)[C@@H](C4=CCOC4=O)C[C@H]3[C@]2(C)CC[C@H]1OC(C)=O,unidentified human coronavirus,cytopathic effect,MRC5,"25 µM, 72 h",inhibition,82.4%
Nc1nc(Cl)c2ncn([C@@H]3O[C@H](CO)[C@@H](F)[C@@H]3F)c2n1,Hepatitis C virus,"viral replication, inhibitor",Huh-7,replicon,EC90,> 10 µM
C[C@@]12COCO[C@@H]1CC[C@]1(C)[C@@H]2CC[C@@H]2CN(Cc3cccs3)[C@@H](C3=CCOC3=O)C[C@H]21,unidentified human coronavirus,cytopathic effect,MRC5,"25 µM, 72 h",inhibition,45.1%
C[C@@]1(O)[C@H](O)[C@@H](CO)O[C@H]1n1ccc(N)nc1=O,Hepatitis C virus,"viral replication, inhibitor",Huh-7,replicon,EC90,5.8 µM
CC1(C)OC[C@@]2(C)[C@H]3CC[C@@H]4CN(Cc5ccccc5C5CC5)[C@@H](C5=CCOC5=O)C[C@H]4[C@]3(C)CC[C@H]2O1,unidentified human coronavirus,cytopathic effect,MRC5,"25 µM, 72 h",inhibition,93.2%
CCOC(=O)N[C@@H](C(=O)N1CCC[C@@H]1C(=O)Nc1cccc(C#CC#Cc2cccc(NC(=O)[C@H]3CCCN3C(=O)[C@H](NC(=O)OCC)C(C)C)c2)c1)C(C)C,Hepatitis C virus,"viral replication, inhibitor, luciferase","Huh-5-2, GETYPE1B","72 h, replicon",EC50,> 10 µM
OC[C@H]1O[C@@H](n2cnc3c(NCc4ccccc4)nc(Cl)nc32)[C@@H](F)[C@@H]1F,Hepatitis C virus,"viral replication, inhibitor",Huh-7,replicon,EC90,9.9 µM
COC(=O)N[C@H](CC(C)C)C(=O)N1CCC[C@H]1C(=O)Nc1cccc(C#CC#Cc2cccc(NC(=O)[C@@H]3CCCN3C(=O)[C@@H](CC(C)C)NC(=O)OC)c2)c1,Hepatitis C virus,"viral replication, inhibitor, luciferase",GETYPE3A,replicon,EC50,4.67 µM
CC1(C)OC[C@@]2(C)[C@H]3CC[C@@H]4CN(Cc5ccc(C(C)(C)C)cc5)[C@@H](C5=CCOC5=O)C[C@H]4[C@]3(C)CC[C@H]2O1,unidentified human coronavirus,cytopathic effect,MRC5,"25 µM, 72 h",inhibition,103%
COC(=O)N[C@H](C(=O)N1CCC[C@H]1c1nc(-c2ccc(-c3ccc(-c4c[nH]c([C@@H]5CCCN5C(=O)[C@@H](NC(=O)OC)C(C)C)n4)cc3)cc2)c[nH]1)C(C)C,Hepatitis C virus,"viral replication, inhibitor, luciferase",GETYPE4A,replicon,EC50,2.1e-05 µM
Cc1ccc(S(=O)(=O)Nc2nc(N)c(-c3nc4ccccc4s3)c(-c3ccc(Cl)cc3)n2)cc1,Enterovirus B,plaque formation,"BGM, B4",,IC50,74 µg/mL
COC(=O)N[C@H](C(=O)N1CCC[C@H]1C(=O)Nc1cccc(C#CC#Cc2cccc(NC(=O)[C@@H]3CCCN3C(=O)[C@@H](NC(=O)OC)C(C)C)c2)c1)C(C)C,Hepatitis C virus,"viral replication, inhibitor, luciferase",GETYPE3A,replicon,EC50,9.5 µM
Nc1nc(Cl)c2ncn([C@@H]3O[C@H](COC(=O)c4ccccc4)[C@@H](F)[C@@H]3F)c2n1,Hepatitis C virus,"viral replication, inhibitor",Huh-7,replicon,EC90,10 µM
CCOC(=O)N[C@H](CC(C)C)C(=O)N1CCC[C@H]1C(=O)Nc1cccc(C#CC#Cc2cccc(NC(=O)[C@@H]3CCCN3C(=O)[C@@H](CC(C)C)NC(=O)OCC)c2)c1,Hepatitis C virus,"viral replication, inhibitor, luciferase","Huh-5-2, GETYPE1B","72 h, replicon",EC50,4.11e-05 µM
COc1ccc(CN2C[C@H]3CC[C@@H]4[C@](C)(CO)[C@H](O)CC[C@@]4(C)[C@@H]3C[C@@H]2C2=CCOC2=O)cc1,unidentified human coronavirus,cytopathic effect,MRC5,"25 µM, 72 h",inhibition,1.9%
